According to PMC2094211 (Biochimica et Biophysica Acta. Molecular Basis of Disease, 2007):
Positions count from the first letter of the chain named. Square brackets hold non-standard residues; d marks the D form. Ends that are not written are not given here. * marks the point of attachment. Nle = CCCC[C@H](N)C(=O)O; For = O=C*

Key:
FPR R190/N192 [1] = molecular target: T1, FPR R190/N192 (Homo sapiens, UniProt P21462); test: FACScan analysis of ligand binding
T1 sequence (P21462 1-350): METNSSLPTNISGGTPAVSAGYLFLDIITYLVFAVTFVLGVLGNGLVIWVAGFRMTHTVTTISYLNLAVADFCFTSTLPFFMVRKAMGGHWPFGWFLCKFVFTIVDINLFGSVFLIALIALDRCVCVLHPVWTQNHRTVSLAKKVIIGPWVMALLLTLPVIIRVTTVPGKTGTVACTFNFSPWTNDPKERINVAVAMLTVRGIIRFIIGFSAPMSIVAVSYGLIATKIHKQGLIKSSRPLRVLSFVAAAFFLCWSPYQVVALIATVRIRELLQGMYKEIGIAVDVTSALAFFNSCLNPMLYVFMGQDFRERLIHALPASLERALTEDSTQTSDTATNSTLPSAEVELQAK

FPR R190/K192 [2] = molecular target: T2, FPR R190/K192 (Homo sapiens, UniProt P21462, N192K); test: FACScan analysis of ligand binding
T2 sequence (P21462 1-350 N192K): T1 sequence (P21462 1-350) with N192K

FPR W190/N192 [3] = molecular target: T3, FPR W190/N192 (Homo sapiens, UniProt P21462, R190W); test: FACScan analysis of ligand binding
T3 sequence (P21462 1-350 R190W): T1 sequence (P21462 1-350) with R190W

FPR R190/N192 [4] = molecular target: T1, FPR R190/N192; test: Downregulation of surface FPR in CHO S cells; format: cell-based
Procedure, shortened: (§1)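 CHO S cells expressing the FPR variant were exposed to test compound (0.4% DMSO) in CHO-S-SFMII for 1 h at 37 °C. They were washed twice with cold phosphate buffer, then labeled 1 h at 4 °C with 50 nM formyl-Nle-Leu-Phe-Nle-Tyr-Lys-FITC in pH 7.4 buffer with Mg++, Ca++ and 5% FBS. Mean fluorescence was measured by FACScan, minus non-expressing cells.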

FPR R190/K192 [5] = molecular target: T2, FPR R190/K192; test: Downregulation of surface FPR in CHO S cells; format: cell-based
Procedure, shortened: as §1

FPR W190/N192 [6] = molecular target: T3, FPR W190/N192; test: Downregulation of surface FPR in CHO S cells; format: cell-based
Procedure, shortened: as §1

FPR W190/N192 [7] = molecular target: T4, FPR W190/N192 (Homo sapiens, UniProt P21462); test: FACS competition with formyl-Nle-Leu-Phe-Nle-Tyr-Lys-FITC
T4 chain: T1 sequence (P21462 1-350) with R190W

FPR R190/N192 [8] = molecular target: T5, FPR R190/N192 (Homo sapiens, UniProt P21462); test: as above
T5 chain: T1 sequence (P21462 1-350)

Ac-WEDAVGWI-NH2
Binding relative to WEDWVGWI, R190/N192 (FPR R190/N192 [1]; fold weaker): more than 10 fold | Binding relative to WEDWVGWI, R190/K192 (FPR R190/K192 [2]; fold weaker): more than 10 fold | Binding relative to WEDWVGWI, W190/N192 (FPR W190/N192 [3]; fold weaker): more than 10 fold

Ac-WEDWVGWI-NH2
Ki (FPR R190/N192 [1]; Ki for binding of peptides to R190/N192 FPR, ± SEM, vs 0.38 nM formyl-Nle-Leu-Phe-Nle-Tyr-Lys-FITC, 4 °C, 60 min): 1300 ± 200 nM | Ki (FPR R190/K192 [2]; Ki for binding of peptides to R190/K192 FPR, ± SEM, vs 0.38 nM formyl-Nle-Leu-Phe-Nle-Tyr-Lys-FITC, 4 °C, 60 min): 1300 ± 300 nM | Ki (FPR W190/N192 [3]): 2600 ± 400 nM | Inhibition of the downregulation with 300 nM formyl-Nle-Leu-Phe, R190/N192 (FPR R190/N192 [4]; 25 μM peptide, data not shown): ~50% | Inhibition of the downregulation with 300 nM formyl-Nle-Leu-Phe, R190/K192 (FPR R190/K192 [5]; 25 μM peptide, data not shown): ~50% | Inhibition of the downregulation with 300 nM formyl-Nle-Leu-Phe, W190/N192 (FPR W190/N192 [6]; 25 μM peptide, data not shown): ~50%

formyl-NleNleWED
Downregulation of surface receptor, R190/N192 (FPR R190/N192 [4]; concentrations up to 50 μM): very little downregulation | Downregulation of surface receptor, R190/K192 (FPR R190/K192 [5]; concentrations up to 50 μM): very little downregulation | Downregulation of surface receptor, W190/N192 (FPR W190/N192 [6]; concentrations up to 50 μM): very little downregulation

For-[Nle][Nle]WEDWVGWI [formyl-NleNleWEDWVGWI, listing 1 of 2 here]
Ki (FPR W190/N192 [7]): 1000 nM

Ac-WEDWVGWI-NH2 [WEDWVGWI (FIV GP-36 peptide)]
Ki (FPR R190/N192 [8]): 1300 nM

For-[Nle][Nle]WEDWVGWI [formyl-NleNleWEDWVGWI, listing 2 of 2 here]
Ki (FPR R190/N192 [8]): 480 nM
